Screens as filed in PubChem.
A selection: hits, their analogues and other compounds. The true share with any hit is near 2.5%.
NTR1 ag = NTR1 (human) agonism; P30989; NTR1-U2OS beta-arrestin-GFP spot imaging, agonist mode; activation, % at 20 µM; hit rate 0.17% among 330,000; AID 493036;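 active = activation at or above 40% of the spot to cytoplasm intensity ratio, with at least 20 cells analyzed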;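 note: 0% = DMSO without peptide and 100% = 100 nM NTR1 peptide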
MC4R antag cAMP = human MC4R antagonism in cAMP assay. MC4R-expressing cells, MTII-stimulated cAMP, LANCE TR-FRET. hit rate 0.48% among 360,000. inhibition, % at 6.5 µM;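 active = inhibition above its plate's cutoff, the mean of tested wells on that plate plus 3 SD, cut at about 29% in these data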;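 note: 0% = Melanotan II alone and 100% = Melanotan II plus saturating MCL0020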
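Assay system: U2OS cells stably expressing human melanocortin 4 receptor (MC4R) / Dosing: 6.5 µM / Timing: compound 30 min, challenge 1 h, detection 1 h / Measured by: Eu-cAMP/anti-cAMP TR-FRET, emission 671 nm / Replicates: singlicate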
PG9 Ab binder = PG9 antibody binding by small molecule; TR-FRET gp120-PG9 antibody binding; inhibition, % at 6.7 µM; hit rate 0.43% among 360,000; in the data active = inhibition above about 8.5%
NR1D1 modulator = modulates human Rev-erb alpha binding to DNA. Rev-erbα–FITC-DNA binding, fluorescence polarization, 90 min. hit rate 0.79% among 370,000. AID 1259318. activity, % at 10 µM. P20393;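 active = activity above about 14%, limit read from the data; passing the limit was not always enough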;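 note: 0% = DMSO wells with 35 nM protein and 100% = DMSO wells with 750 nM protein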
Target sequence (P20393 whole entry, looked up): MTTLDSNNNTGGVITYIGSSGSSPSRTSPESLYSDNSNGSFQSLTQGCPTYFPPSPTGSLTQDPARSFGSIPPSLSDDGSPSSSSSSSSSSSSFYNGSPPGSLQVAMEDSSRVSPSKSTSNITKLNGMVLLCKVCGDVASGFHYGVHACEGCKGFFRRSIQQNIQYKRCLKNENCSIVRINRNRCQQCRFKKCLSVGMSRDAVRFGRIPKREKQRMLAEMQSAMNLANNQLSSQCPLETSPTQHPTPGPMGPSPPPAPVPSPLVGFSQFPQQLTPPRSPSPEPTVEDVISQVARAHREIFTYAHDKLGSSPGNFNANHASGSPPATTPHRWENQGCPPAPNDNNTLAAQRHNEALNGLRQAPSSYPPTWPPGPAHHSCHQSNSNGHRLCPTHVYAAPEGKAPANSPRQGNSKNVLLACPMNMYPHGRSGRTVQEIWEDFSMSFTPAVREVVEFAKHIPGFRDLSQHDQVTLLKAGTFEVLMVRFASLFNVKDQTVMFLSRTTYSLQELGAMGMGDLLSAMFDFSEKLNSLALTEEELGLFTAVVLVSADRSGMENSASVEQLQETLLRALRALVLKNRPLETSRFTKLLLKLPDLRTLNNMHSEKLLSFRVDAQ
MC4R ag barr = agonists of human melanocortin 4 receptor (MC4R) beta-arrestin | P32245 | U2OS MC4R beta-arrestin complementation, luminescence; percent of melanotan II response, DMSO zero | activation, % at 8.9 µM | hit rate 0.98% among 360,000;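 active = activation above a per-plate cutoff, the mean activation of sample wells on that plate plus 3 SD, cut at about 8% in these data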
NR1D1 mod conf = confirmation of modulators of human Rev-erb alpha DNA binding | shares compounds with NR1D1 modulator | Rev-erb alpha FITC-DNA binding, fluorescence polarization, 90 min | activation, % at 25 µM | hit rate 61% among 3,000;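 active = activation at or above a set limit, or at least 3 SD above the negative control mean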;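 note: 0% = 35 nM protein with DMSO and 100% = 750 nM protein high control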
RORg DNA counter = RORgamma DNA-binding activity, dose-response counter-screen. purified RORgamma protein-FITC-DNA binding, fluorescence polarization. shares compounds with NR1D1 modulator. IC50, µM. AID 1259320. hit rate 8% among 910;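 active = Compounds whose fitted half-maximal concentration for disrupting protein-DNA binding is below 10 micromolar; the record names Rev-erb in its text, so the target is in doubt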
Starred values were filed as active, the others as inactive; i = inactive; · = no result shown.

SMILES	NTR1 ag	MC4R antag cAMP	PG9 Ab binder	NR1D1 modulator	MC4R ag barr	NR1D1 mod conf	others
Cc1ccc(OCc2ccc(C(=O)NN)o2)c([N+](=O)[O-])c1	1	-10	-1	-1	7	·
Cc1ccc(CNC(=O)c2cc3c(=O)n(C)c4ccccc4c3n2C)cc1	6	5	-4	63*	-2	43*	RORg DNA counter=>40
C=CCN1C(=O)/C(=C\C=C2\N(C)c3ccccc3C2(C)C)SC1=S	-3	-5	-1	25*	-1	39*	RORg DNA counter=>40
Cc1cc2c(s1)c1cnn(Cc3c(Cl)ccc(C)c3F)c(=O)c1n2C	·	·	·	233*	·	81*	RORg DNA counter=>40
CCC(=O)NC(=S)Nc1ccc(-c2nc3ccc(C)cc3s2)cc1	0	17	-1	3	-1	·
Nc1nc(-c2cccs2)c(-c2cccs2)s1	-1	8	5	282*	2	244*	RORg DNA counter=i
CCOC(=O)c1c(C)c(C#N)c2c3ccccc3ccn12	12	-5	-1	58*	-2	17*
CC(=O)N1CCN(c2ccc(N3CCN(Cc4ccccc4)[C@H](C)C3)c(C)c2)[C@H](C)C1	·	·	-2	-5	·	·
CCOc1ccc(N(Cc2cc3ccc(C)cc3[nH]c2=O)S(=O)(=O)c2ccccc2)cc1	5	-10	-2	1	1	·
O=C(Cc1cn(Cc2ccccc2)c2ccccc12)Nc1ccc(Nc2cccnc2)c(Br)c1	·	·	-4	2	·	·
O=C(c1ccc(F)cc1)c1ccc(-c2ccc(F)cc2)nc1	0	1	8	28*	3	12
COCCCNc1nc2c(-c3ccc(C)cc3)nnn2c2ccccc12	4	-2	7	65*	3	35*	RORg DNA counter=i
CCOC(=O)C1=C(C(=O)OCC)C2N(Cc3ccc(C#N)cc3)c3ccccc3[C@@]23C[C@@H](C(=O)OC)N(S(=O)(=O)c2ccccc2)C3=N1 (stereo partly drawn)	·	·	0	2	·	·
COC(=O)[C@@]12C[C@@H](CC(=O)NCC3CCCCC3)C(=O)N(Cc3cccc4ccccc34)C1=CCC(C)(C)C2	·	·	1	7	·	·
COC(=O)CSc1cnc2ccccc2n1	2	12	1	4	0	·
Cc1ccc2nc(N3CCN(c4cccc(C)c4C)CC3)c3nnnn3c2c1	15	2	-1	28*	-1	71*	RORg DNA counter=>40
COc1ccc(-c2cc3cccc(OC)c3oc2=O)cc1	1	-4	-1	-1	-1	·
CC(=O)c1cnc2c(-c3cccc(Br)c3)cnn2c1C	1	15	6	30*	-2	34*	RORg DNA counter=>40
CCC[C@H]1[C@@H](NC(=O)C#Cc2ccccc2)CC[C@@]23CCCN2C(=O)CCC[C@@H]13	·	·	·	0	·	·
Cc1ccccc1NC(=O)CSc1nc(N)c(C#N)c(-c2cccs2)c1C#N	10	-4	72*	126*	1	95*
O=C(NNC(=O)c1cc(-c2ccncc2)nc2ccccc12)Nc1ccc(F)cc1	-1	10	-1	-4	-2	·
O=C(OCC(=O)N1CCN(S(=O)(=O)c2ccc(Cl)cc2)CC1)c1cc(Br)ccc1O	1	13	1	121*	-1	80*	RORg DNA counter=i
COCCN(Cc1cc2cc(C)ccc2n2nnnc12)C(=S)Nc1ccccc1C	4	2	-2	87*	2	40*	RORg DNA counter=>40
Cc1ccc(-c2nc3ccc(Br)cn3c2Cc2cccc(Cl)c2)cc1	·	·	4	19*	·	10
Cc1ccccc1Nc1nnc(SCC(=O)NC(=O)Nc2ccc3c(c2)OCCO3)s1	5	·	·	·	·	·
SMILES	NTR1 ag	MC4R antag cAMP	PG9 Ab binder	NR1D1 modulator	MC4R ag barr	NR1D1 mod conf	others
COc1ccccc1NC(=O)c1oc2ccccc2c1NC(=O)c1ccco1	10	0	6	27*	1	13
O=S1(=O)c2ccc(Br)cc2OC[C@H](c2ccccc2)N1Cc1ccccc1	·	·	-1	2	·	·
CCOC(=O)c1ccc(-c2ccc3oc(-c4ccsc4)cc(=O)c3c2)cc1F	-1	-1	-1	58*	-1	12
C#CC[N+]1(CC#Cc2ccccc2)CCCC1	-1	2	4	1	-1	·
COc1ccc(C(=O)c2[nH]c(N)c(C(=O)c3ccccc3)c2-c2ccc(OC)c(OC)c2)cc1	·	·	·	0	·	·
CCOC(=O)c1sc2nc(C(C)C)c3c(c2c1N)CC(C)(C)OC3	4	3	0	23*	2	2
Cc1ccc(-c2ccc(C(=O)O)c(C)n2)cc1	-1	8	2	-4	-4	·
CCOc1ccc(-n2c([S-])c(C(=O)Nc3ccc(S(=O)(=O)N4CCOCC4)cc3)[n+]3cc(C(N)=O)ccc23)cc1	1	2	-1	91*	0	43*	RORg DNA counter=>40
Cc1ccc2[nH]c(=O)c3cc(C(=O)N(C)c4ccc(C)c(C)c4)sc3c2c1	5	2	0	10	0	·
Cc1cc(C)cc(OC(=O)CCN2C(=O)c3ccccc3C2=O)c1	2	0	-1	-2	3	·
COc1ccc(C2=NN(C(=O)CSc3nc(=O)n4cc(C)ccc4n3)C(c3ccc(C)cc3)C2)cc1 (stereo not drawn)	8	-13	-2	57*	-3	20*
CC(COc1cc(F)cc(F)c1)CN1CCC(C(O)(c2ccccc2)c2ccccc2)CC1 (stereo not drawn)	·	·	·	-1	·	·
CCOC(=O)CSc1nc(N)c(C#N)cc1C#N	0	3	-1	-2	-2	·
COC(=O)[C@]12C[C@H](CC(=O)NCc3cccs3)C(=O)N(Cc3ccc(Cl)cc3Cl)C1=C[C@H](C(C)(C)C)O[C@@H]2C	·	·	·	5	·	·
COc1cc2sc3ccc(C#Cc4ccccn4)cc3c(=O)c2cc1OC	10	7	-3	26*	5	27*
CC1(C)Cc2nc3sc4c(=O)n(CC(N)=O)cnc4c3cc2CO1	-1	3	-1	-2	0	·
COc1ccc(-c2ccc(C#N)c(SCC(=O)Nc3sc4c(c3C#N)CCC4)n2)cc1	4	11	0	34*	-2	14
COc1ccc(Cl)cc1C(=O)Nc1cccc(-c2ccc3nncn3n2)c1	-2	9	4	128*	1	183*	RORg DNA counter=>40
COc1ccccc1NC(=O)NC1CCCc2ccccc21 (stereo not drawn)	1	5	0	2	-1	·
COc1ccccc1C=C(C(=O)c1ccccc1)c1ccccc1	·	·	-3	18*	·	5
O=C(CSC1=Nc2ccccc2C2CC=NN12)Nc1ccc(F)c(F)c1F (stereo not drawn)	-1	-7	2	18*	5	6
